{"source": "paper PMC4055946", "about": "(Nuclear medicine and biology, 2014)", "key": {"[1]": {"assay": "Rat whole body biodistribution of radioactivity after intravenous injection", "type": "in vivo", "conditions": "female CD rats, i.v., N = 3; for Tissue biodistribution, Bone, avg: femur in its entirety", "method_in_brief": "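Female CD rats (N = 6) under light isoflurane got carbon-11 labeled test compound (1.85-4.44 MBq in 5% ethanol/saline) by tail vein. At 5 and 40 min, groups of 3 were anesthetized and killed by decapitation, and tissues were removed. Samples were weighed and counted for carbon-11, and uptake was expressed as % injected dose/g.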"}, "cathepsin K": {"target": "T1, cathepsin K (Rattus norvegicus, UniProt O35186)", "T1 sequence (O35186 115-329)": "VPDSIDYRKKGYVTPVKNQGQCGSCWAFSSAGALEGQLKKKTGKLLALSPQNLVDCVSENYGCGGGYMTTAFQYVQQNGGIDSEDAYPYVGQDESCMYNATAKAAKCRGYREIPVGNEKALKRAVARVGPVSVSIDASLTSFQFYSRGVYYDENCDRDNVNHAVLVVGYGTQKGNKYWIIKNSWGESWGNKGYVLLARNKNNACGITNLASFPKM", "assay": "MicroPET imaging of bone uptake and blocking in rat", "conditions": "for radioactivity in actively growing bone regions relative to non-target regions such as muscle: normal rat, microPET, 0-60 min, i.v."}}, "data": [{"smiles": "[11CH3]Oc1ccc(CCNC(=O)c2cnc(C#N)nc2NC2CCCCC2)cc1", "note": "[[^11C]1, 2-cyano-4-(cyclohexylamino)-N-(4-[^11C]methoxyphenethyl)-pyrimidine-5-carboxamide]", "values": [{"measurement": "Tissue biodistribution, Adrenal, avg", "setting": "[1]; 5 min", "result": 3.57, "unit": "% injected dose/g"}, {"measurement": "Tissue biodistribution, Blood, avg", "setting": "[1]; 5 min", "result": 0.24, "unit": "% injected dose/g"}, {"measurement": "Tissue biodistribution, Brain, avg", "setting": "[1]; 5 min", "result": 0.43, "unit": "% injected dose/g"}, {"measurement": "Tissue biodistribution, Heart, avg", "setting": "[1]; 5 min", "result": 1.23, "unit": "% injected dose/g"}, {"measurement": "Tissue biodistribution, Kidney, avg", "setting": "[1]; 5 min", "result": 2.03, "unit": "% injected dose/g"}, {"measurement": "Tissue biodistribution, Liver, avg", "setting": "[1]; 5 min", "result": 3.02, "unit": "% injected dose/g"}, {"measurement": "Tissue biodistribution, Lung, avg", "setting": "[1]; 5 min", "result": 0.68, "unit": "% injected dose/g"}, {"measurement": "Tissue biodistribution, Muscle, avg", "setting": "[1]; 5 min", "result": 0.11, "unit": "% injected dose/g"}, {"measurement": "Tissue biodistribution, Pancreas, avg", "setting": "[1]; 5 min", "result": 1.68, "unit": "% injected dose/g"}, {"measurement": "Tissue biodistribution, Spleen, avg", "setting": "[1]; 5 min", "result": 1.03, "unit": "% injected dose/g"}, {"measurement": "Tissue biodistribution, Bone, avg", "setting": "[1]; 5 min", "result": 0.26, "unit": "% injected dose/g"}, {"measurement": "Tissue biodistribution, Adrenal, avg", "setting": "[1]; 40 min", "result": 0.51, "unit": "% injected dose/g"}, {"measurement": "Tissue biodistribution, Blood, avg", "setting": "[1]; 40 min", "result": 0.11, "unit": "% injected dose/g"}, {"measurement": "Tissue biodistribution, Brain, avg", "setting": "[1]; 40 min", "result": 0.11, "unit": "% injected dose/g"}, {"measurement": "Tissue biodistribution, Heart, avg", "setting": "[1]; 40 min", "result": 0.19, "unit": "% injected dose/g"}, {"measurement": "Tissue biodistribution, Kidney, avg", "setting": "[1]; 40 min", "result": 0.41, "unit": "% injected dose/g"}, {"measurement": "Tissue biodistribution, Liver, avg", "setting": "[1]; 40 min", "result": 0.68, "unit": "% injected dose/g"}, {"measurement": "Tissue biodistribution, Lung, avg", "setting": "[1]; 40 min", "result": 0.16, "unit": "% injected dose/g"}, {"measurement": "Tissue biodistribution, Muscle, avg", "setting": "[1]; 40 min", "result": 0.11, "unit": "% injected dose/g"}, {"measurement": "Tissue biodistribution, Pancreas, avg", "setting": "[1]; 40 min", "result": 0.56, "unit": "% injected dose/g"}, {"measurement": "Tissue biodistribution, Spleen, avg", "setting": "[1]; 40 min", "result": 0.22, "unit": "% injected dose/g"}, {"measurement": "Tissue biodistribution, Bone, avg", "setting": "[1]; 40 min", "result": 0.14, "unit": "% injected dose/g"}, {"measurement": "radioactivity in actively growing bone regions relative to non-target regions such as muscle", "setting": "cathepsin K", "result": "2 to 3", "unit": "times"}]}, {"smiles": "CC(C)(C)CNc1nc(C#N)ncc1C(=O)NCCc1ccc(O[11CH3])cc1", "note": "[[^11C]2, 2-cyano-N-(4-[^11C]methoxyphenethyl)-4-(neopentylamino)pyrimidine-5-carboxamide]", "values": [{"measurement": "radioactivity in actively growing bone regions relative to non-target regions such as muscle", "setting": "cathepsin K", "result": "2 to 3", "unit": "times"}, {"measurement": "bone uptake of radioactivity after blocking dose of unlabeled ligand", "setting": "cathepsin K; rat microPET, 2 mg/kg unlabeled 2 ten minutes prior to the radioligand", "result": "reduction of bone uptake of radioactivity to essentially levels equivalent to background in non-target tissues"}]}]}
